# From PubChem BioAssay
# Rows were chosen to be rich in hits. Some 3.3% of all compounds tested hit in one or more screens of this group.
# CendR NRP1 mod: modulators of CendR peptide binding to NRP-1, primary screen, biochemical, fluorescence polarization, uHTS; inhibition, % at 25 µM; hit rate 0.85% among 360,000; AID 602438, 2012; FAM-RPARPAR peptide binding to NRP-1;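 active = inhibition or corrected inhibition above about 18%, plus a signal ratio from 0.5 to 1.5, limit read from the data, passing the limit was not always enough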
# SENP8 block-1: human SENP8 protease inhibitors, primary screen, biochemical, fluorescence, Nedd8 protein substrate, uHTS. Sentrin-specific protease 8 (Homo sapiens), Q96LD8. hit rate 0.64% among 360,000. recombinant SENP8. inhibition, % at 20 µM. AID 602440, 2012; in the data active = inhibition mostly above about 40%, no sharp cut-off; inactive = mostly below about 27%
# SENP1 FRET inh: human SENP1 catalytic domain inhibitors, primary screen, biochemical, FRET, uHTS | Sentrin-specific protease 1 (Homo sapiens), Q9P0U3 | recombinant SENP1 catalytic domain, CyPet-SUMO1-YPet FRET cleavage | inhibition, % at 10 µM | hit rate 0.21% among 360,000;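 active = inhibition at least 30% at 10 µM, raw YFP signal under a set limit, fluorescence ratio 0.5 to 1.5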;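 note: 0% = enzyme with DMSO and 100% = no enzyme wells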
# Target sequence (Q9P0U3 419-644 limits assumed): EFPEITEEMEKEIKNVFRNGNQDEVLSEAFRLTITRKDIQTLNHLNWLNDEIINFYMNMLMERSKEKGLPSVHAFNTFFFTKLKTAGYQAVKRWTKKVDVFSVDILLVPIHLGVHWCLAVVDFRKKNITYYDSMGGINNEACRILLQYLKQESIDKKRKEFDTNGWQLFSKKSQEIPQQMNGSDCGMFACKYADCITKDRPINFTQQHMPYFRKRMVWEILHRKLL
#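 Test system: human SENP1 catalytic domain; medium: Tris pH 8 buffer plus EDTA, NaCl, BME, BSA, NP40, catalase; incubation: 50 min reaction at room temperature; technique: FRET, CFP and YFP emission; controls: no-enzyme low control and enzyme-plus-DMSO high control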
# SENP6 inh: SENP6 protease inhibitors, primary screen, biochemical, luminescence, uHTS. Recombinant SENP6 catalytic domain, aminoluciferin luminescence. inhibition, % at 10 µM. hit rate 1.8% among 330,000. AID 2599, 2010;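 active = inhibition above about 50% at the single tested dose, limit read from the data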;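 note: plate controls were DMSO wells with enzyme for no effect and DMSO wells lacking enzyme for full effect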
# SENP7 block: SENP7 protease inhibitors, primary screen, biochemical, luminescence, uHTS; Sentrin-specific protease 7 (Homo sapiens), Q9BQF6; recombinant SENP7, Z-RLRGG-aminoluciferin luminescence, 40 min; inhibition, % at 5 µM; hit rate 1.5% among 330,000; AID 434973, 2010;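 active = inhibition above about 50% at the single test dose, limit read from the data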;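 note: plate controls were DMSO with enzyme for no effect and no enzyme buffer wells for full effect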
# SENP8 block-2: SENP8 protease inhibitors, primary screen, biochemical, luminescence; Sentrin-specific protease 8 (Homo sapiens), Q96LD8; purified SENP8, Z-RLRGG-aminoluciferin cleavage; inhibition, % at 10 µM; hit rate 1.2% among 330,000; AID 2540, 2010; in the data active = inhibition above about 50%
# SENP8 confirm: SENP8 protease inhibitors, retest, confirmation, biochemical, luminescence, single concentration; shares compounds with SENP7 block; Recombinant SENP8, Z-RLRGG-aminoluciferin luminescence, 60 min; inhibition, % at 12.5 µM; hit rate 40% among 6,200;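 active = mean inhibition across replicates above about 50%, limit read from the data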
# SENP6 conf: SENP6 protease inhibitors, confirmation, biochemical, luminescence, single concentration. shares compounds with SENP7 block. recombinant SENP6, Z-RLRGG-aminoluciferin luminescence. inhibition, % at 12.5 µM. hit rate 58% among 6,200. AID 488915, 2010
# SENP7 confirm: SENP7 protease inhibitors, retest, confirmation, biochemical, luminescence, single concentration; shares compounds with SENP7 block; recombinant SENP7, Z-RLRGG-aminoluciferin luminescence, 40 min; inhibition, % at 12.5 µM; hit rate 69% among 6,200; AID 488917, 2010
# Casp3 SENP sel: caspase-3 protease inhibitors, confirmation, selectivity assay for SENP inhibitor project, biochemical, single concentration; shares compounds with SENP7 block; purified caspase-3, Z-DEVD-aminoluciferin luminescence, 60 min; inhibition, % at 12.5 µM; hit rate 60% among 6,200;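 active = mean inhibition above about 50%, limit read from the data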;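 note: plate controls were enzyme with DMSO for no effect and wells without caspase-3 for full effect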
# Target sequence (P42574 28-227 limits assumed): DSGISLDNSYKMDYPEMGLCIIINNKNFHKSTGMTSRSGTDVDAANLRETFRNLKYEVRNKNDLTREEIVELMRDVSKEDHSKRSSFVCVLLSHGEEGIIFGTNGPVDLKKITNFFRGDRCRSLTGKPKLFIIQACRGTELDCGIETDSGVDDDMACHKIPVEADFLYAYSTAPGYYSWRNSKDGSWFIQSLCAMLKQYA
# Luc interf: counter-screen for SENP inhibitors: luminescence interference; shares compounds with SENP7 block; Pre-incubated SENP8/Z-RLRGG-aminoluciferin, luciferase luminescence interference; inhibition, % at 12.5 µM; hit rate 39% among 6,200; AID 488919;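 active = mean inhibition above about 50% when retested at one dose, limit read from the data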;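 note: plate controls were DMSO wells with completed reaction for no effect and substrate without enzyme for full effect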
# Active calls of the source: *; i = inactive; / = no result shown.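 Rule for the calls, unless noted: active = mean inhibition above about 50% in the one-dose retest (limit read from the data); inactive = the rest.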
SMILES,CendR NRP1 mod,SENP8 block-1,SENP1 FRET inh,SENP6 inh,SENP7 block,SENP8 block-2,SENP8 confirm,SENP6 conf,SENP7 confirm,Casp3 SENP sel,Luc interf
C[C@@H]1CN([C@@H](C)CO)C(=O)CCCn2nncc2CO[C@@H]1CN(C)C(=O)C1CCCCC1,-2,5,0,/,/,/,/,/,/,/,/
CCOc1cc(/C=C2/C(=O)N(c3ccccc3)N=C2C)ccc1OC(=O)c1cccs1,-10,38,3,20,18,-6,/,/,/,/,/
COc1cccc(/C=N/NC(=S)Nc2cccnc2)c1,9,-4,0,5,2,-1,/,/,/,/,/
Cc1cccc(C)c1NC(=O)C1c2ccccc2OCC(=O)N1C1CC1 (stereo unspecified),0,4,-1,/,/,/,/,/,/,/,/
COc1ccc(C=C2Cc3ccccc3C2=O)cc1,-1,-284,-41,/,/,/,/,/,/,/,/
CCOCC(=O)Nc1nc2ccc(C)cc2s1,4,9,0,49,60*,42,30,31,75*,72*,55*
COCCN1C(=O)COc2ccccc2C1C(=O)NC1CCCC1 (stereo unspecified),-12,4,-1,/,/,/,/,/,/,/,/
Cc1cccc(/C=C/c2onc(C)c2[N+](=O)[O-])n1,/,/,/,1,-3,2,/,/,/,/,/
CCCNC(=O)CSc1nnc(-c2ccccc2Br)n1-c1cccc(C(F)(F)F)c1,11,10,1,-3,54*,-4,-2,0,-4,0,0
COc1ccc2c(c1)C(=O)c1ccccc1CO2,-9,-11,0,56*,-5,23,70*,74*,91*,67*,67*
Cc1ccc(S(=O)(=O)N2CCN(C(=O)c3n[nH]c4ccccc34)CC2)cc1,0,-3,3,-4,11,3,/,/,/,/,/
CC(C)n1nnc(-c2ccc(OCc3ccccc3F)cc2)n1,13,-1,1,90*,90*,90*,-8,91*,100*,82*,62*
CCOc1cccc(/C=N/NC(=S)Nc2ccccc2[N+](=O)[O-])c1O,-4,23,-2,31,79*,47,28,55*,37,26,7
Brc1ccc(OCc2nc3ccccc3[nH]2)cc1,2,14,-8,62*,66*,56*,49,46,85*,58*,11
CCCCN1CC[C@H]2C=CC[C@@H](C(=O)NCCc3ccccc3)[C@H]2C1=O,14,2,1,-7,-2,-3,/,/,/,/,/
O=C(/C=C/Nc1cccc(O)c1)c1ccccc1,-35,-90,-30,97*,98*,96*,99*,99*,103*,97*,98*
Cc1cc2ncn(/N=C/c3ccc([N+](=O)[O-])s3)c2cc1C,-1,33,14,/,/,/,/,/,/,/,/
